The nature of data set [1]: Cytotoxicity against RAOSMC after 3 days by cell counting analysis. To be noted: Rattus norvegicus, 72 h. The procedure, abridged: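 Primary aortic SMCs from male Sprague–Dawley rats, passages 4–10, are seeded at 2 × 10⁵ per 35-mm dish in DMEM with 10% FCS. After 24 h they are arrested in 0.4% FCS for 72 h, then given 10% FCS plus compound (DMSO at most 1%) for 72 h at 37 °C. Cells are trypsinized and counted with a Coulter counter. IC50 is obtained by linear regression of log concentration versus logit.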

Data set [2] deals with NCI-H460. Description: Cytotoxicity against human NCI-H460 cells after 3 days by cell counting analysis. The format is functional, cell-based. To be noted: NCI-H460, 72 h. The method, boiled down:
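NCI-H460 cells in RPMI-1640 with 10% FCS are seeded at 8 × 10⁴ per 35-mm dish and exposed to compound (DMSO at most 1%) 24 h later. Cells are harvested after 72 h, trypsinized and counted with a Coulter counter. IC50 is derived by linear regression of log concentration versus logit.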

For data set [3], the system named is NCI-H460. The data set is described as follows: Selectivity ratio of IC50 for rat SMC to IC50 for human NCI-H460 cells.
The subject of data set [4] is NCI-H460. Description: Cell cycle arrest in human NCI-H460 cells assessed as accumulation at G0/G1 phase at IC50 after 20 hrs using propidium Iodide staining by flow cytometry in presence of 10% fetal calf serum. It counts as functional. The method, boiled down:
(§1)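 NCI-H460 cells are seeded at 2 × 10⁵ per 35-mm dish in RPMI with 10% FCS. After 24 h they are serum-starved in 0.4% FCS for 2 days, then restimulated with 10% FCS with or without compound at 37 °C. Cells are trypsinized, fixed in 62% ethanol and stained 30 min in the dark (5 µg/mL propidium iodide, RNase, 1% NP-40).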
On the technique in general: In flow cytometry, cells or beads pass a laser one at a time.

In data set [5] the test system is NCI-H460. Description: Cell cycle arrest in human NCI-H460 cells assessed as accumulation at S phase at IC50 after 20 hrs using propidium Iodide staining by flow cytometry in presence of 10% fetal calf serum. The format is functional. The procedure, abridged: as §1
In data set [6] the test system is NCI-H460. The data set is described as follows: Cell cycle arrest in human NCI-H460 cells assessed as accumulation at G2/M phase at IC50 after 20 hrs using propidium Iodide staining by flow cytometry in presence of 10% fetal calf serum. The format is functional. The procedure, abridged: as §1
The subject of data set [7] is NCI-H460. The data set is described as follows: Cell cycle arrest in human NCI-H460 cells assessed as accumulation at sub-G0/G1 phase at IC50 after 20 hrs using propidium Iodide staining by flow cytometry in presence of 10% fetal calf serum. The format is functional, cell-based.
Data set [8] concerns the target DNA topoisomerase 2-alpha (Homo sapiens) (UniProt P11388). The data set is described as follows: Inhibition of topoisomerase 2-mediated relaxation of supercoiled pRYG DNA at 0.1 uM after 10 mins using ethidium bromide staining by agarose gel electrophoresis.
Another data set has as its system Nucleic Acid. The data set is described as follows: Binding affinity to supercoiled pRYG DNA at 0.1 uM after 10 mins by agarose gel electrophoresis. It counts as nucleic-acid assay.
Data set [9] deals with NCI-H460. Description: Antitumor activity against human NCI-H460 cells xenografted in athymic Swiss nude mouse assessed as tumor growth inhibition at 16.9 mg/kg, iv administered 2 days after tumor implantation for every 4th day for four times. Further details: dose 16.9 mg/kg. It counts as functional, organism-based. The method, boiled down: (§2)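 NCI-H460 tumor fragments are implanted s.c. in both flanks of athymic nude mice on day 0. Dosing is i.v. on days 2, 6, 10 and 14 (q4dx4) in 10% DMSO in water, with vehicle-only controls. Tumor diameters are measured twice weekly by caliper. Tumor weight in treated mice is compared with controls by unpaired two-tailed Student's t-test.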

A further data set deals with Mus musculus. Description: Toxicity in human […] cells xenografted in athymic Swiss nude mouse at 16.9 mg/kg, iv administered 2 days after tumor implantation for every 4th day for four times. It counts as organism-based. On the set-up: dose 16.9 mg/kg, route intravenous. To be noted: in vivo, 48 h. (In general: In xenograft studies the graft and the host belong to different species.)

Data set [10] has as its system NCI-H460. Description: Antitumor activity against human NCI-H460 cells xenografted in athymic Swiss nude mouse assessed as tumor growth inhibition at 10 mg/kg, iv administered 2 days after tumor implantation for every 4th day for four times. The format is functional, organism-based. Further details: dose 10 mg/kg. The procedure, abridged: as §2

Here are results for 13 compounds from ChEMBL document CHEMBL1817653, “Synthesis, structural, and biological evaluation of bis-heteroarylmaleimides and bis-heterofused imides” (Bioorg Med Chem, 2011).

Active and inactive are the calls of the source. The calls are words filed in the database; no cut-off is given here.

Chain of DNA topoisomerase 2-alpha (Homo sapiens) (P11388 whole entry): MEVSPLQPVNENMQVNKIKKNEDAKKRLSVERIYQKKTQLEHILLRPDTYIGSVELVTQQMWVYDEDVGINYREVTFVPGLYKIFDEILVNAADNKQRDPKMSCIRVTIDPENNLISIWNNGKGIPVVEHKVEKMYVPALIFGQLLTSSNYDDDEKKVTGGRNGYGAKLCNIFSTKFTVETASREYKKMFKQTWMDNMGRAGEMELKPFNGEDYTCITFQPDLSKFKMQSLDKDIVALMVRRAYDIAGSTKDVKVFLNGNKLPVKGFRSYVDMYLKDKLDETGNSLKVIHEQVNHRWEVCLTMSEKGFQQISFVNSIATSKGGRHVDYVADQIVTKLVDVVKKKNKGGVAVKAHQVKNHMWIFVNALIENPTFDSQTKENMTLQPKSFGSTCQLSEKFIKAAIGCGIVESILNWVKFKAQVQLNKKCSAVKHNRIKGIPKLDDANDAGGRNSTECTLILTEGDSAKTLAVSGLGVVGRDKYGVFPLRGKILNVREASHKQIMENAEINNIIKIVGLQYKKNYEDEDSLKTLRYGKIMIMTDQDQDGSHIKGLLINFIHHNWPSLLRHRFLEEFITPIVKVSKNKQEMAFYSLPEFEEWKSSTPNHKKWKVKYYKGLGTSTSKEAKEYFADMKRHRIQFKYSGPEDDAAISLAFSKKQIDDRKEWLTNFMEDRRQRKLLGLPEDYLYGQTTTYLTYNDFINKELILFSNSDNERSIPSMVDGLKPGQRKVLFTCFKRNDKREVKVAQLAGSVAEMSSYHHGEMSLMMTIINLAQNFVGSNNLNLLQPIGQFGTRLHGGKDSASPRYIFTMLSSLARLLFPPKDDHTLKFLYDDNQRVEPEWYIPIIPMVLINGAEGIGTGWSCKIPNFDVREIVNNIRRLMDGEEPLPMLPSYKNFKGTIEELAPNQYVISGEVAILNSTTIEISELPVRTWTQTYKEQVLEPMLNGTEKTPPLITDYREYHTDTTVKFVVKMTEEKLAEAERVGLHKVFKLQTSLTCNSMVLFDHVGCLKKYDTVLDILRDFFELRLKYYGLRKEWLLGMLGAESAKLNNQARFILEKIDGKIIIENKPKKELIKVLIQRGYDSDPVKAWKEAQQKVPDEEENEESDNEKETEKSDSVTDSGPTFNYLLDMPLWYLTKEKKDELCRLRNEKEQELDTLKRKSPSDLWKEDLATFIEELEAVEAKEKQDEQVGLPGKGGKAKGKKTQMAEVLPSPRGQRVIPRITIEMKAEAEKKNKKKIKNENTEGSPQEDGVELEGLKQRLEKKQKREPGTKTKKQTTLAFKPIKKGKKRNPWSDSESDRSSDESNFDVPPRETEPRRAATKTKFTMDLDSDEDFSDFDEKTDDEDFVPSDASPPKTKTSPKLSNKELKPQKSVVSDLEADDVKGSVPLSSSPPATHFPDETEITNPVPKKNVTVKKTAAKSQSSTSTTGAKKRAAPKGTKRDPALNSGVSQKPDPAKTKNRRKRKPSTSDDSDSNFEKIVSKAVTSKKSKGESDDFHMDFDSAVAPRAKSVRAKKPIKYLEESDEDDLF

For orientation: IC50 means the point on the concentration scale where inhibition reaches its midpoint. Read a high IC50 as lower potency. Turning to `O=C1c2c(c3ccccc3c3ccccc23)C(=O)N1CCNCCCNCCN1C(=O)c2c(c3ccccc3c3ccccc23)C1=O`, the IC50 in data set [1] amounted to 230 nM; with NCI-H460 [2], 400 nM.
For `O=C1c2c(c3sccc3c3ccoc23)C(=O)N1CCNCCCNCCN1C(=O)c2c(c3sccc3c3ccoc23)C1=O`, the IC50 in data set [1] is greater than 30000 nM; in the data set on NCI-H460 [2] it was 70 nM. The “Ratio IC50” value in the data set on NCI-H460 [3] is 500.
In the case of `O=C1C(c2cccs2)=C(c2c[nH]c3ccccc23)C(=O)N1CCNCCCNCCN1C(=O)C(c2cccs2)=C(c2c[nH]c3ccccc23)C1=O`, the IC50 in data set [1] was found to be 4700 nM; in the data set on NCI-H460 [2], 4200 nM.
Taken in the same sequence, the figures for `Cn1cccc1C1=C(c2ccco2)C(=O)N(CCNCCCNCCN2C(=O)C(c3ccco3)=C(c3cccn3C)C2=O)C1=O` were 730 nM and 650 nM.
Turning to `O=C1C(c2ccccc2)=C(c2ccccc2)C(=O)N1CCNCCCNCCN1C(=O)C(c2ccccc2)=C(c2ccccc2)C1=O`, the IC50 was found to be 620 nM in data set [1] and 1200 nM with NCI-H460 [2].
Taken in the same sequence, the figures for `O=C1C(c2cccs2)=C(c2cccs2)C(=O)N1CCCN1CCN(CCCN2C(=O)C(c3cccs3)=C(c3cccs3)C2=O)CC1` were greater than 30000 nM and greater than 30000 nM.
As for `O=C1C(c2ccco2)=C(c2cccs2)C(=O)N1CCNCCCNCCN1C(=O)C(c2ccco2)=C(c2cccs2)C1=O`, the IC50 in [1] is 3500 nM; in the data set with NCI-H460 [2], 500 nM.
As to `O=C1C(c2ccccc2)=C(c2c[nH]c3ccccc23)C(=O)N1CCNCCCNCCN1C(=O)C(c2ccccc2)=C(c2c[nH]c3ccccc23)C1=O`, the IC50 in [1] stood at 1000 nM; in the data set with NCI-H460 [2], 3900 nM.
Turning to `Cn1ccc2c3ccoc3c3c(c21)C(=O)N(CCNCCCNCCN1C(=O)c2c(c4c(ccn4C)c4ccoc24)C1=O)C3=O`, the half-inhibitory concentration (IC50) in data set [1] is 90 nM; in the data set with NCI-H460 [2], 3 nM. Moreover, the Activity in the data set with NCI-H460 [4] is on record as 76.63%; with NCI-H460 [5] it was 10.56%; with NCI-H460 [6], 12.81%; with Mus musculus, “Non-toxic”. Further, in the data set on NCI-H460 [7], the result was inactive. Moreover, the inhibition result in [8] is “Active”. Also, the result in the data set on Nucleic Acid was Active. For the same compound, in the data set on NCI-H460 [9], the TGI entry was “Active”. The TGI result in the data set on NCI-H460 [10] was “inactive”.
For `O=C1c2cccc3cccc(c23)C(=O)N1CCNCCCNCCN1C(=O)c2cccc3cccc(c23)C1=O` [ELINAFIDE], the IC50 in data set [1] turned out to be 12 nM; in the data set with NCI-H460 [2], 8 nM. Besides, in the data set with NCI-H460 [3], the “Ratio IC50” value was 1.5. The Activity in the data set with NCI-H460 [4] is given as 68.4%; in the data set on NCI-H460 [5] it was 13.44%; in the data set on NCI-H460 [6], 18.15%. Further, the outcome with NCI-H460 [7] was inactive. Besides, the inhibition result in data set [8] is “Active”. For the same compound, in the data set with Nucleic Acid, the outcome was Active.
Take `Cn1cccc1C1=C(c2cccs2)C(=O)N(CCNCCCNCCN2C(=O)C(c3cccs3)=C(c3cccn3C)C2=O)C1=O`: the figures for the IC50 (in data set [1]; in the data set with NCI-H460 [2]) were 1800 nM and 3400 nM, respectively.
Take `O=C1C(c2cccs2)=C(c2cccs2)C(=O)N1CCNCCCNCCN1C(=O)C(c2cccs2)=C(c2cccs2)C1=O`: the IC50 in [1] is 1300 nM; in the data set with NCI-H460 [2], 4300 nM.
For `Cn1cccc1C1=C(c2c[nH]c3ccccc23)C(=O)N(CCNCCCNCCN2C(=O)C(c3c[nH]c4ccccc34)=C(c3cccn3C)C2=O)C1=O`, the values for the IC50 (in data set [1]; in the data set with NCI-H460 [2]) were 16500 nM and 3900 nM, respectively.
